According to PMC5008228 (Journal of Parkinson's Disease, 2016):
“And” between values parts separate entries of the source, which are not always exact repeats. Identical values can stand only once.

What was measured:
Type in all cases: in vivo, human
PDD or DLB participants [1] = assay: Scales for Outcomes in Parkinson's disease-Cognition; details: for SCOPA-Cog (**/43) score: individual participants; for Average increase in SCOPA-Cog: six months compared to baseline
total tau = assay: Neurodegenerative disease magnetic bead panel, total tau and p-tau181
PDD or DLB participants [2] = assay: Laboratory blood chemistry; details: 150 mg group
Procedure, shortened: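 PDD or DLB participants (n = 5 at 150 mg, n = 7 at 300 mg) took oral doses daily for 24 weeks. Blood chemistry (lipids, phosphate, bilirubin, electrolytes, lipase, α-amylase, ALT, AST) plus CBC with differential were drawn every two weeks for the first two months, then monthly. EKGs and physical/neurological exams were done at the same visits.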

PDD or DLB participants [3] = assay: Mini Mental State Examination; details: for MMSE score: individual participants; for Average increase in MMSE: six months (24-week) compared to baseline
PDD or DLB participants [4] = assay: QTc interval by EKG; details: returned to normal range in subsequent visits
S100B = assay: Neurodegenerative disease magnetic bead panel, S100B
PDD or DLB participants [5] = assay: Unified Parkinson's Disease Rating Scale; details: 150 mg oral daily; for UPDRS-III score, AVG: group AVG (Screening AVG 37.8); for UPDRS-I-IV score / UPDRS-III score: individual participants; for UPDRS-I-IV score, AVG: group AVG (Screening AVG 72.60)

What does the source list for Cc1cn(-c2cc(NC(=O)c3ccc(C)c(Nc4nccc(-c5cccnc5)n4)c3)cc(C(F)(F)F)c2)cn1 [Nilotinib]?
SCOPA-Cog (**/43) score, AVG (PDD or DLB participants [1]; 150 mg oral daily, Week-8, group AVG (Screening AVG 9.4)): 10; SCOPA-Cog (**/43) score (PDD or DLB participants [1]; 150 mg oral daily, Week-8): 5 and 0 and 4 and 23 and 18; SCOPA-Cog (**/43) score, AVG (PDD or DLB participants [1]; 150 mg oral daily, Week-20, group AVG (Screening AVG 9.4)): 9.6; SCOPA-Cog (**/43) score (PDD or DLB participants [1]; 150 mg oral daily, Week-20): 3 and 1 and 0 and 26 and 18; SCOPA-Cog (**/43) score, AVG (PDD or DLB participants [1]; 150 mg oral daily, Week-24, group AVG (Screening AVG 9.4)): 11.25; SCOPA-Cog (**/43) score (PDD or DLB participants [1]; 150 mg oral daily, Week-24): 4 and 0 and 23 and 18; Average increase in SCOPA-Cog (PDD or DLB participants [1]; 150 mg oral daily): 1.85 points; SCOPA-Cog (**/43) score, AVG (PDD or DLB participants [1]; 300 mg oral daily, Week-8, group AVG (Screening AVG 10.33)): 12.17; SCOPA-Cog (**/43) score (PDD or DLB participants [1]; 300 mg oral daily, Week-8): 22 and 30 and 11 and 9 and 0 and 1; SCOPA-Cog (**/43) score, AVG (PDD or DLB participants [1]; 300 mg oral daily, Week-20, group AVG (Screening AVG 10.33)): 13.3; SCOPA-Cog (**/43) score (PDD or DLB participants [1]; 300 mg oral daily, Week-20): 21 and 30 and 19 and 10 and 0; SCOPA-Cog (**/43) score, AVG (PDD or DLB participants [1]; 300 mg oral daily, Week-24, group AVG (Screening AVG 10.33)): 12.33; SCOPA-Cog (**/43) score (PDD or DLB participants [1]; 300 mg oral daily, Week-24): 22 and 31 and 10 and 0 and 1; Average increase in SCOPA-Cog (PDD or DLB participants [1]; 300 mg oral daily): 2 points; CSF total tau vs baseline (total tau; 150 mg group, 2 months): significantly reduced; CSF total tau vs baseline (total tau; 300 mg group, 6 months): significantly reduced; AEs below normal range of alanine aminotransferase (ALT) level (<100%) (PDD or DLB participants [2]): three; MMSE score, AVG (PDD or DLB participants [3]; 300 ng (sub-heading as printed) oral daily, Week-4, group AVG (Screening AVG 17)): 20.3; MMSE score (PDD or DLB participants [3]; 300 ng (sub-heading as printed) oral daily, Week-4): 27 and 28 and 24 and 5 and 10; MMSE score, AVG (PDD or DLB participants [3]; 300 ng (sub-heading as printed) oral daily, Week-8, group AVG (Screening AVG 17)): 18.1; MMSE score (PDD or DLB participants [3]; 300 ng (sub-heading as printed) oral daily, Week-8): 28 and 23 and 24 and 2 and 8; MMSE score (PDD or DLB participants [3]; 300 ng (sub-heading as printed) oral daily, Week-12): 29 and 26 and 25 and 28 and 1 and 6; MMSE score (PDD or DLB participants [3]; 300 ng (sub-heading as printed) oral daily, Week-16): 27 and 29 and 25 and 14 and 6 and 12; MMSE score (PDD or DLB participants [3]; 300 ng (sub-heading as printed) oral daily, Week-20): 26 and 30 and 25 and 24 and 2 and 6; MMSE score (PDD or DLB participants [3]; 300 ng (sub-heading as printed) oral daily, Week-24): 28 and 30 and 25 and 26 and 5 and 9; MMSE score, AVG (PDD or DLB participants [3]; 150 mg oral daily, Week-4, group AVG (Screening AVG 15.4)): 17.4; MMSE score (PDD or DLB participants [3]; 150 mg oral daily, Week-4): 20 and 0 and 11 and 28; MMSE score, AVG (PDD or DLB participants [3]; 150 mg oral daily, Week-8, group AVG (Screening AVG 15.4)): 18; MMSE score (PDD or DLB participants [3]; 150 mg oral daily, Week-8): 22 and 1 and 11 and 29 and 27; MMSE score, AVG (PDD or DLB participants [3]; 150 mg oral daily, Week-12, group AVG (Screening AVG 15.4)): 18; MMSE score (PDD or DLB participants [3]; 150 mg oral daily, Week-12): 21 and 1 and 11 and 29 and 28; MMSE score, AVG (PDD or DLB participants [3]; 150 mg oral daily, Week-16, group AVG (Screening AVG 15.4)): 18.6; MMSE score (PDD or DLB participants [3]; 150 mg oral daily, Week-16): 26 and 1 and 8 and 30 and 28; MMSE score, AVG (PDD or DLB participants [3]; 150 mg oral daily, Week-20, group AVG (Screening AVG 15.4)): 18.4; MMSE score (PDD or DLB participants [3]; 150 mg oral daily, Week-20): 26 and 1 and 10 and 30 and 25; MMSE score, AVG (PDD or DLB participants [3]; 150 mg oral daily, Week-24, group AVG (Screening AVG 15.4)): 19.25; MMSE score (PDD or DLB participants [3]; 150 mg oral daily, Week-24): 23 and 2 and 29; Average increase in MMSE (PDD or DLB participants [3]; 150 mg oral daily): 3.85 points; Average increase in MMSE (PDD or DLB participants [3]; 300 mg oral daily): 3.5 points; QTc finding in participant NIL 8 (PDD or DLB participants [4]; 150 mg group): slight QTc prolongation >450 ms at week 8; QTc finding in participant NIL 15 (PDD or DLB participants [4]; 300 mg group): two episodes of QTc prolongation >450 ms at week 2 and week 8; CSF S100B level (S100B; 150 mg group): gradually reduced; CSF S100B level (S100B; 300 mg group): gradually reduced; UPDRS-III score, AVG (PDD or DLB participants [5]; Week-4): 29.4; UPDRS-I-IV score (PDD or DLB participants [5]; Week-4): 54 and 103 and 43 and 71 and 50; UPDRS-III score (PDD or DLB participants [5]; Week-4): 29 and 55 and 33 and 26; UPDRS-III score, AVG (PDD or DLB participants [5]; Week-8): 35.6; UPDRS-I-IV score, AVG (PDD or DLB participants [5]; Week-8): 69.00; UPDRS-I-IV score (PDD or DLB participants [5]; Week-8): 57 and 76 and 63 and 45; UPDRS-III score (PDD or DLB participants [5]; Week-8): 32 and 56 and 39 and 28 and 23; UPDRS-III score, AVG (PDD or DLB participants [5]; Week-12): 36.6; UPDRS-I-IV score, AVG (PDD or DLB participants [5]; Week-12): 69.40; UPDRS-I-IV score (PDD or DLB participants [5]; Week-12): 56 and 107 and 77 and 60 and 47; UPDRS-III score (PDD or DLB participants [5]; Week-12): 32 and 59 and 40 and 30 and 22; UPDRS-III score, AVG (PDD or DLB participants [5]; Week-16): 38; UPDRS-I-IV score, AVG (PDD or DLB participants [5]; Week-16): 70.20; UPDRS-I-IV score (PDD or DLB participants [5]; Week-16): 58 and 107 and 80 and 63 and 43; UPDRS-III score (PDD or DLB participants [5]; Week-16): 33 and 59 and 43 and 22
